Test results: ChEMBL document CHEMBL4229446, “Development of Novel Monoamine Oxidase-B (MAO-B) Inhibitors with Reduced Blood-Brain Barrier Permeability for the Potential Management of Noncentral Nervous System (CNS) Diseases” (J Med Chem, 2018)

Columns and labels:
[1] = Efflux ratio of apparent permeability in MDCK-WT cells at 10 uM after 1 hr in absence of P-gp inhibitor verapamil by UPLC-MS/MS analysis; conditions: dog
[2] = Cmax in C57BL/6 mouse plasma at 24.5 mg/kg, iv administered as single dose measured 24 hrs by UPLC-MS/MS analysis; format: ADME, organism-based; set-up: dose 24.5 mg/kg, route intravenous
In short: (§1)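 21 animals dosed at 0 min, 3 sacrificed at each of 0, 5, 15, 30 min, 1, 4 and 24 h. Plasma was extracted by protein precipitation with phospholipid removal. Brain was weighed, bead-homogenised in 50 mM ammonium formate and extracted in acidified organic solvent. Quantified by UPLC-MS/MS (MRM). Brain ng/g taken as ng/mL. Parameters came from noncompartmental analysis. Kp = AUClast brain/plasma.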

[3] = test system: Mus musculus; experiment: Acute toxicity in C57BL/6 mouse assessed as abnormal clinical signs at […], sc administered as single dose measured after 24 hrs post-injection; format: organism-based; conditions: in vivo
[4] = test system: Mus musculus; experiment: Acute toxicity in C57BL/6 mouse assessed as abnormal clinical signs at […], iv administered as single dose measured after 24 hrs post-injection; format: organism-based; conditions: in vivo
[5] = Cmax in C57BL/6 mouse brain at 24.5 mg/kg, iv administered as single dose measured 24 hrs by UPLC-MS/MS analysis; format: ADME, organism-based; set-up: dose 24.5 mg/kg, route intravenous
In short: as §1

[6] = Tmax in C57BL/6 mouse brain at 24.5 mg/kg, iv administered as single dose measured 24 hrs by UPLC-MS/MS analysis; format: ADME, organism-based
In short: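 Brains weighed, portion bead-homogenised in 50 mM ammonium formate, extracted in acidified organic solvent, quantified by UPLC-MS/MS. ng/g taken as ng/mL. Tmax from noncompartmental analysis.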

[7] = Metabolic stability in cryopreserved mouse hepatocytes assessed as parent compound remaining at 1 uM after 60 mins by UPLC-MS/MS analysis; format: ADME, cell-based, Hepatocyte; conditions: read-out: Stability
[8] = test system: P-gp (MDR1); experiment: Efflux ratio of apparent permeability in MDCK2-MDR1 cells at 10 uM after 1 hr in absence of P-gp inhibitor verapamil by UPLC-MS/MS analysis; format: ADME, cell-based, Canis lupus familiaris; conditions: dog, MDCK-MDR1
In short: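 MDCK-WT (MEM-α/10% FBS) or MDCK-MDR1 II (DMEM/10% FBS) cells were grown 3 days on 12-well transwells. Integrity was checked by TEER and 100 μM Lucifer yellow. Cells were washed in HBSS/10 mM HEPES. Compound at 10 μM was added apically or basally, in triplicate, ±100 μM verapamil. Receiver sampled at 1 h by UPLC-MS/MS. Efflux ratio = Papp B→A / Papp A→B.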

[9] = Metabolic stability in human plasma assessed as parent compound remaining at 5 uM after 4 hrs by UPLC-MS/MS analysis; format: ADME, cell-free; conditions: read-out: Stability
In short: (§2)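 Compound at 5 μM was incubated in mouse or human plasma at 37 °C with shaking. Sampled at 0, 5, 15, 30, 60, 120 and 240 min and stopped with ice-cold acetonitrile/0.1% formic acid containing internal standard. Supernatants analysed by UPLC-MS/MS for parent remaining. Run in triplicate.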

[10] = test system: Mus musculus; experiment: Acute toxicity in C57BL/6 mouse assessed as abnormal clinical signs at […], po administered as single dose measured after 24 hrs post-injection; format: organism-based; conditions: in vivo
[11] = target: T1, Amine oxidase [flavin-containing] A (Homo sapiens, UniProt P21397); experiment: Inhibition of human recombinant MAO-A expressed in baculovirus infected BTI-TN-5B1-4 insect cells using tyramine as substrate preincubated for 1 hr followed by substrate addition and measured after 30 mins by resazurin dye-based fluorescence assay
T1 sequence (P21397 whole entry): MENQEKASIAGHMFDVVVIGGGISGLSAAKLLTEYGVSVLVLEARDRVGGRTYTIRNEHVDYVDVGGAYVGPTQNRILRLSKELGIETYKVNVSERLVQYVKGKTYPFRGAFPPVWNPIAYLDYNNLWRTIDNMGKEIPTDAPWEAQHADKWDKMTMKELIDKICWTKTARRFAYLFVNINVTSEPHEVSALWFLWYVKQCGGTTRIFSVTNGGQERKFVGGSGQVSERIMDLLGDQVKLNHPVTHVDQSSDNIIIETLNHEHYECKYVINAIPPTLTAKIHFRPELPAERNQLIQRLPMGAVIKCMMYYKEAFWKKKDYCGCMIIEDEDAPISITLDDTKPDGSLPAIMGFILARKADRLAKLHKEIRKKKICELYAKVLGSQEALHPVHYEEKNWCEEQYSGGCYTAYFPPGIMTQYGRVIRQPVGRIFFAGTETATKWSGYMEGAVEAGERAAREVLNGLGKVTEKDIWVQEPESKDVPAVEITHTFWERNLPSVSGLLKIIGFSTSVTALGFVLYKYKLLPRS

[12] = AUClast in C57BL/6 mouse brain at 24.5 mg/kg, iv administered as single dose measured 24 hrs by UPLC-MS/MS analysis; format: ADME, organism-based; set-up: dose 24.5 mg/kg, route intravenous, time 0 - last
In short: as §1

[13] = Metabolic stability in mouse liver microsomes assessed as parent compound remaining at 1 uM after 60 mins in presence of NADPH by UPLC-MS/MS analysis; format: ADME, microsome; conditions: read-out: Stability
In short: (§3)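 Compound at 1 μM with 0.5 mg/mL mouse or human liver microsomes in 100 mM potassium phosphate pH 7.4, 3.3 mM MgCl2, 1 mM NADPH, at 37 °C. Started with NADPH; minus-NADPH control run. Stopped at 0, 5, 15, 30, 45 and 60 min with acetonitrile/formic acid plus internal standard. Parent remaining by UPLC-MS/MS, in triplicate.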

[14] = Metabolic stability in human liver microsomes assessed as parent compound remaining at 1 uM after 60 mins by UPLC-MS/MS analysis; format: ADME, microsome; conditions: liver microsomes, read-out: Stability
In short: as §3

[15] = Metabolic stability in mouse plasma assessed as parent compound remaining at 5 uM after 4 hrs by UPLC-MS/MS analysis; format: ADME, cell-free; conditions: read-out: Stability
In short: as §2

[16] = Tmax in C57BL/6 mouse brain at 23.4 mg/kg, iv administered as single dose measured 24 hrs by UPLC-MS/MS analysis; format: ADME, organism-based
In short: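 21 animals dosed at 0 min, 3 killed per time point (0, 5, 15, 30 min, 1, 4, 24 h). Plasma extracted by protein precipitation/phospholipid removal. Brain homogenized in 50 mM ammonium formate, then extracted in acidified organic solvent. Both quantified by UPLC-MS/MS (MRM), brain ng/g taken as ng/mL. Noncompartmental analysis. Kp = AUClast brain/plasma.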

[17] = Cmax in C57BL/6 mouse plasma at 23.4 mg/kg, po administered as single dose measured 24 hrs by UPLC-MS/MS analysis; format: ADME, organism-based; set-up: dose 23.4 mg/kg, route oral
In short: (§4)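 15 animals dosed, 3 killed at each of 1, 2, 4, 6 and 24 h. Plasma and brain homogenate (ammonium formate, acidified organic extraction) assayed by UPLC-MS/MS, brain ng/g taken as ng/mL. Noncompartmental parameters exclude values above/below quantification limit or undetected. Kp = AUClast brain/plasma.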

[18] = Cmax in C57BL/6 mouse plasma at 23.4 mg/kg, sc administered as single dose measured 24 hrs by UPLC-MS/MS analysis; format: ADME, organism-based; set-up: dose 23.4 mg/kg, route subcutaneous
In short: as §4

[19] = Ratio of AUClast in brain to plasma in C57BL/6 mouse at 23.4 mg/kg, po administered as single dose measured 24 hrs by UPLC-MS/MS analysis; format: ADME, organism-based
In short: as §4

Structure (SMILES)	efflux ratio at 1 h, 10 µM [1]	Cmax [2] [ng/mL]	Activity [3]	Activity [4]	Cmax [5] [ng/mL]	Tmax [6] [h]	remaining at 1 h, 1 µM [7] [%]	efflux ratio at 1 h, 10 µM [8]	remaining at 4 h, 5 µM [9] [%]	Activity [10]	IC50 [11] [µM]	AUC(0-t) at 24 h [12] [ng·h/mL]	remaining at 1 h, 1 µM [13] [%]	remaining at 1 h, 1 µM [14] [%]	remaining at 4 h, 5 µM [15] [%]	Tmax [16] [min]	Cmax [17] [ng/mL]	Cmax [18] [ng/mL]	Kp at 24 h [19]
C[C@H](Cc1ccc(OCc2ccc(Br)c(Cl)c2)cc1)N(C)CC(=O)O	1.33	16700	Non-Toxic	Non-Toxic	653	4	≥ 90	2.12	≥ 75	Non-Toxic	> 50	10700	93.4	≥ 90	≥ 75	–	–	–	–
CN(CC(=O)O)[C@H](CC#N)Cc1ccc(OCc2ccc(Cl)c(Cl)c2)cc1	1.07	–	Non-Toxic	Non-Toxic	–	–	64	1.14	≥ 75	Non-Toxic	126	–	39	≥ 90	≥ 75	5	16800	13300	0.002
